Assay results from PMC10238757 (Pharmacology Research & Perspectives, 2023).
Where two headings read alike, the source gives them in different places.

Columns and labels:
healthy participants [1] = experiment: Safety and tolerability, multiple ascending dose; assay type: in vivo, human; details: for Abdominal pain, n occurrences (% of cohort) / All-cause AEs Grade 2, n occurrences (% of cohort) / All-cause AEs Grade 3/4, n occurrences (% of cohort) / All-cause AEs, n occurrences (% of cohort) / Constipation, n occurrences (% of cohort) / Diarrhea, n occurrences (% of cohort) / Drug-related AEs Grade 2, n occurrences (% of cohort) / Drug-related AEs Grade 3/4, n occurrences (% of cohort) / Drug-related AEs, n occurrences (% of cohort) / Headache, n occurrences (% of cohort) / MDSD, n occurrences (% of cohort): N=7
In short: (§1)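 AEs in healthy participants given oral test compound or placebo, recorded with grade and relation to treatment. Laboratory analyses, clinical parameters and suicidality were also monitored. Observation ran 360 h after dosing. Summaries were descriptive, with no formal statistics; parts 1–2 blinded and placebo-controlled, part 3 open-label.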

rats = experiment: Dose ranging and good laboratory practice toxicology studies in rats; assay type: in vivo
healthy participants [2] = experiment: Safety pooled across study parts; assay type: in vivo, human
In short: as §1

healthy participants [3] = system: healthy participants

`C=C(C)[C@@H]1CC[C@]2(NCCN3CCS(=O)(=O)CC3)CC[C@]3(C)[C@H](CC[C@@H]4[C@@]5(C)CC=C(C6=CC[C@@](COc7ncccc7C#N)(C(=O)O)CC6)C(C)(C)[C@@H]5CC[C@]43C)[C@@H]12` [GSK'937] was tested, and the “changes in laboratory analyses, clinical parameters, or suicidality” value (healthy participants [1]; MAD) was “No significant changes”, the “deaths or SAEs” value (healthy participants [1]; MAD) was “no deaths or SAEs” and the “Abdominal pain, n occurrences (% of cohort)” value (shortened to “Abdominal pain … (% of cohort)”) (healthy participants [1]; MAD 25 mg QD) was 0. For the same compound, the “All-cause AEs Grade 2, n occurrences (% of cohort)” value (healthy participants [1]; MAD 25 mg QD) was 0, the “All-cause AEs Grade 3/4, n occurrences (% of cohort)” value (healthy participants [1]; MAD 25 mg QD) was 0 and the “All-cause AEs, n occurrences (% of cohort)” value (healthy participants [1]; MAD 25 mg QD) was 0. For the same compound, the “Constipation, n occurrences (% of cohort)” value (from here on “Constipation … (% of cohort)”) (healthy participants [1]; MAD 25 mg QD) was 0, the “Diarrhea, n occurrences (% of cohort)” value (healthy participants [1]; MAD 25 mg QD) was 0 and the “Drug-related AEs Grade 2, n occurrences (% of cohort)” value (healthy participants [1]; MAD 25 mg QD) was 0. For the same compound, the “Drug-related AEs Grade 3/4, n occurrences (% of cohort)” value (healthy participants [1]; MAD 25 mg QD) was 0, the “Drug-related AEs, n occurrences (% of cohort)” value (healthy participants [1]; MAD 25 mg QD) was 0 and the “Headache, n occurrences (% of cohort)” value (healthy participants [1]; MAD 25 mg QD) was 0. The “MDSD, n occurrences (% of cohort)” value (healthy participants [1]; MAD 25 mg QD) was 0, the “Abdominal pain … (% of cohort)” value (healthy participants [1]; MAD 50 mg QD) was 0 and the “All-cause AEs Grade 2, n occurrences (% of cohort)” value (healthy participants [1]; MAD 50 mg QD) was 1 (14). For the same compound, the “All-cause AEs Grade 3/4, n occurrences (% of cohort)” value (healthy participants [1]; MAD 50 mg QD) was 0, the “All-cause AEs, n occurrences (% of cohort)” value (healthy participants [1]; MAD 50 mg QD) was 3 (29) and the “Constipation … (% of cohort)” value (healthy participants [1]; MAD 50 mg QD) was 0. The “Diarrhea, n occurrences (% of cohort)” value (healthy participants [1]; MAD 50 mg QD) was 0, the “Drug-related AEs Grade 2, n occurrences (% of cohort)” value (healthy participants [1]; MAD 50 mg QD) was 0 and the “Drug-related AEs Grade 3/4, n occurrences (% of cohort)” value (healthy participants [1]; MAD 50 mg QD) was 0. For the same compound, the “Drug-related AEs, n occurrences (% of cohort)” value (healthy participants [1]; MAD 50 mg QD) was 0, the “Headache, n occurrences (% of cohort)” value (healthy participants [1]; MAD 50 mg QD) was 1 (14) and the “MDSD, n occurrences (% of cohort)” value (healthy participants [1]; MAD 50 mg QD) was 1 (14). For the same compound, the “Abdominal pain … (% of cohort)” value (healthy participants [1]; MAD 100 mg QD) was 0, the “All-cause AEs Grade 2, n occurrences (% of cohort)” value (healthy participants [1]; MAD 100 mg QD) was 0 and the “All-cause AEs Grade 3/4, n occurrences (% of cohort)” value (healthy participants [1]; MAD 100 mg QD) was 0. For the same compound, the “All-cause AEs, n occurrences (% of cohort)” value (healthy participants [1]; MAD 100 mg QD) was 8 (71), the “Constipation … (% of cohort)” value (healthy participants [1]; MAD 100 mg QD) was 0 and the “Diarrhea, n occurrences (% of cohort)” value (healthy participants [1]; MAD 100 mg QD) was 0. The “Drug-related AEs Grade 2, n occurrences (% of cohort)” value (healthy participants [1]; MAD 100 mg QD) was 0, the “Drug-related AEs Grade 3/4, n occurrences (% of cohort)” value (healthy participants [1]; MAD 100 mg QD) was 0 and the “Drug-related AEs, n occurrences (% of cohort)” value (healthy participants [1]; MAD 100 mg QD) was 1 (14). For the same compound, the “Headache, n occurrences (% of cohort)” value (healthy participants [1]; MAD 100 mg QD) was 0, the “MDSD, n occurrences (% of cohort)” value (healthy participants [1]; MAD 100 mg QD) was 1 (14) and the “Abdominal pain … (% of cohort)” value (healthy participants [1]; MAD 500 mg QW) was 1 (14). For the same compound, the “All-cause AEs Grade 2, n occurrences (% of cohort)” value (healthy participants [1]; MAD 500 mg QW) was 0, the “All-cause AEs Grade 3/4, n occurrences (% of cohort)” value (healthy participants [1]; MAD 500 mg QW) was 0 and the “All-cause AEs, n occurrences (% of cohort)” value (healthy participants [1]; MAD 500 mg QW) was 7 (57). The “Constipation … (% of cohort)” value (healthy participants [1]; MAD 500 mg QW) was 0, the “Drug-related AEs Grade 2, n occurrences (% of cohort)” value (healthy participants [1]; MAD 500 mg QW) was 0 and the “Drug-related AEs Grade 3/4, n occurrences (% of cohort)” value (healthy participants [1]; MAD 500 mg QW) was 0. The “Drug-related AEs, n occurrences (% of cohort)” value (healthy participants [1]; MAD 500 mg QW) was 3 (43), the “Headache, n occurrences (% of cohort)” value (healthy participants [1]; MAD 500 mg QW) was 0 and the “MDSD, n occurrences (% of cohort)” value (healthy participants [1]; MAD 500 mg QW) was 1 (14). For the same compound, the “no observed adverse effect level” value (rats) was 10 mg/kg/day, the “severity of all AEs in participants receiving GSK'937” value (healthy participants [2]; all study parts) was “grade 1 or 2” and the “dry skin among AEs attributable to GSK'937” value (healthy participants [2]; parts 1 and 2, 1/17) was 6%. The “headache among AEs attributable to GSK'937” value (healthy participants [2]; parts 1 and 2, 2/17) was 12%, the “Gastrointestinal disorders among GSK'937 recipients” value (healthy participants [2]; parts 1 and 2, 13/64) was 20% and the “GI disorders among AEs attributable to GSK'937” value (healthy participants [2]; parts 1 and 2, 14/17) was 82%. For the same compound, the “deaths or SAEs” value (healthy participants [3]; SAD) was “No deaths or SAEs occurred”, the “Abdominal pain … (% of cohort)” value (healthy participants [3]; SAD 10 mg, N=6) was 1 (17) and the “All-cause AEs Grade 2, n occurrences (% of cohort)” value (healthy participants [3]; SAD 10 mg, N=6) was 0. The “All-cause AEs Grade 3/4, n occurrences (% of cohort)” value (healthy participants [3]; SAD 10 mg, N=6) was 0, the “All-cause AEs, n occurrences (% of cohort)” value (healthy participants [3]; SAD 10 mg, N=6) was 3 (17) and the “Constipation … (% of cohort)” value (healthy participants [3]; SAD 10 mg, N=6) was 0. The “Diarrhea, n occurrences (% of cohort)” value (healthy participants [3]; SAD 10 mg, N=6) was 0 and the “Drug-related AEs Grade 2, n occurrences (% of cohort)” value (healthy participants [3]; SAD 10 mg, N=6) was 0.
